In ChEMBL document CHEMBL2169847, “New tricks for an old natural product: discovery of highly potent evodiamine derivatives as novel antitumor agents by systemic structure-activity relationship analysis and biological evaluations” (J Med Chem, 2012):
Active and inactive are the calls of the source. The rule behind the calls is not given here.

What was measured:
MDA-MB-435 = assay: Cytotoxicity against human MDA-MB-435 cells incubated for 72 hrs by MTT assay; assay type: functional; settings: MDA-MB-435, 72 h
Method in brief: (§1)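 MTT assay. Cells seeded at 5 × 10³/well and grown 24 h at 37 °C, 5% CO₂. Compounds added at several concentrations in triplicate wells, with 0.1% DMSO control, for 72 h. MTT then added for 4 h, formazan dissolved in DMSO, and absorbance read at 570 nm. GI₅₀ by Logit method; three experiments.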

HCT-116 = assay: Cytotoxicity against human HCT116 cells incubated for 72 hrs by MTT assay; assay type: functional; settings: HCT-116, 72 h; method in brief: as §1
A549 = assay: Cytotoxicity against human A549 cells incubated for 72 hrs by MTT assay; assay type: functional; settings: A549, 72 h; method in brief: as §1
[1] = target: T1, DNA topoisomerase 1 (Homo sapiens) (UniProt P11387); assay: Inhibition of Top1 assessed as suppression of supercoiled pBR322 DNA relaxation measuring appearance of short DNA fragments at 100 uM incubated for 15 mins by electrophoresis method
T1 sequence (whole entry): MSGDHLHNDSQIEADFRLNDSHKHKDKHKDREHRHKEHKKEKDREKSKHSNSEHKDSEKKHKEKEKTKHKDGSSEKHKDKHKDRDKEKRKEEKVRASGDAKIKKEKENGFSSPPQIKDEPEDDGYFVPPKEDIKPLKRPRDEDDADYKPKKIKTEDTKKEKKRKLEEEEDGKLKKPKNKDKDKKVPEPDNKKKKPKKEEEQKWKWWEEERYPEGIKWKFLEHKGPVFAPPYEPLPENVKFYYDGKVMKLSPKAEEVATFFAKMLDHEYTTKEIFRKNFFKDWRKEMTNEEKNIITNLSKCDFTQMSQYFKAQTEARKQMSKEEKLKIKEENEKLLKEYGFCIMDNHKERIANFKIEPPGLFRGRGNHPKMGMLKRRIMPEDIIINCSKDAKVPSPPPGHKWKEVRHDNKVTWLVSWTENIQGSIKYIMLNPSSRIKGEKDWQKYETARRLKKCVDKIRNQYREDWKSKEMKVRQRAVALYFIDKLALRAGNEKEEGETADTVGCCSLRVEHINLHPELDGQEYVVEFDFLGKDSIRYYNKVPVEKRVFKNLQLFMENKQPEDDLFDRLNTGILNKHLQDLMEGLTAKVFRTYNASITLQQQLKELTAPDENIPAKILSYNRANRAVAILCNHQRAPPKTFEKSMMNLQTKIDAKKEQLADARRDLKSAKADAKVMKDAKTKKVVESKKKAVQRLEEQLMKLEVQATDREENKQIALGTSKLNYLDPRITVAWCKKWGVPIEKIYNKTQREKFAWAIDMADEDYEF

Compound	GI50 (MDA-MB-435) [µM]	GI50 (HCT-116) [µM]	GI50 (A549) [µM]	inhibition [1]
CN1c2ccc(I)cc2C(=O)N2CCc3c([nH]c4ccccc34)C21 (configuration not stated)	2.94	> 200	> 200	
Cc1cccc2c1N(C)C1c3[nH]c4ccccc4c3CCN1C2=O (configuration not stated)	0.084	0.011	0.23	Active
CC[C@@]1(O)C(=O)OCc2c1cc1n(c2=O)Cc2cc3c(CN(C)C)c(O)ccc3nc2-1 [TOPOTECAN]	0.034	0.4	3.96	
CN1c2cccc(F)c2C(=O)N2CCc3c([nH]c4ccccc34)C21 (configuration not stated)	42.6	> 200	200	
CN1c2cccc(Cl)c2C(=O)N2CCc3c([nH]c4ccccc34)C21 (configuration not stated)	1.43	4.56	5.65	
CCCOc1ccc2[nH]c3c(c2c1)CCN1C(=O)c2ccccc2N(C)C31 (configuration not stated)	3.07	8.05	> 200	
CN1c2ccccc2C(=S)N2CCc3c(n(C(=O)c4ccc(Cl)cc4)c4ccccc34)C21 (configuration not stated)	> 200	> 200	> 200	
COc1ccc2c(c1)c1c(n2C(=O)c2ccc(Cl)cc2)C2N(CC1)C(=O)c1ccccc1N2C (configuration not stated)	11.8	71	87.2	
Cc1ccc2[nH]c3c(c2c1)CCN1C(=O)c2ccccc2N(C)C31 (configuration not stated)	> 200	> 200	> 200	
CN1c2ccccc2C(=S)N2CCc3c([nH]c4ccccc34)C21 (configuration not stated)	12.2	46.5	90.7	
COc1ccc2[nH]c3c(c2c1)CCN1C(=O)c2cc([N+](=O)[O-])ccc2N(C)C31 (configuration not stated)	> 200	0.15	> 200	
COc1cc2c(cc1OC)N(C)C1c3[nH]c4ccccc4c3CCN1C2=O (configuration not stated)	8.97	> 200	> 200	
COc1ccc2[nH]c3c(c2c1)CCN1C(=O)c2cc(F)ccc2NC31 (configuration not stated)	18.5	26.7	60.1	
COc1ccc2[nH]c3c(c2c1)CCN1C(=S)c2ccccc2N(C)C31 (configuration not stated)	3.69	21.4	106	
CN1c2ccccc2C(=O)N2CCc3c([nH]c4ccc(Cl)cc34)C21 (configuration not stated)	> 200	> 200	> 200	
CN1c2ccccc2C(=O)N2CCc3c([nH]c4ccc(I)cc34)C21 (configuration not stated)	0.26	0.78	11.4	
COc1ccc2[nH]c3c(c2c1)CCN1C(=O)c2c(OC)cccc2N(C)C31 (configuration not stated)	21	42	98	
COc1ccc2[nH]c3c(c2c1)CCn1c-3nc2ccc(F)cc2c1=O	> 200	138	> 200	
C#CCOc1ccc2[nH]c3c(c2c1)CCN1C(=O)c2ccccc2N(C)C31 (configuration not stated)	4.39	14	> 200	

Compound	GI50 (MDA-MB-435) [µM]	GI50 (HCT-116) [µM]	GI50 (A549) [µM]	inhibition [1]
COc1ccc2[nH]c3c(c2c1)CCN1C(=O)c2ccccc2N(C)C31 (configuration not stated)	8.97	> 200	> 200	
CN1c2ccc(NC(=O)C3CC3)cc2C(=O)N2CCc3c([nH]c4ccccc34)C21 (configuration not stated)	> 200	187	> 200	
O=C1c2cc(F)ccc2NC2c3[nH]c4ccccc4c3CCN12 (configuration not stated)	> 200	> 200	> 200	
CN1c2ccccc2CN2CCc3c(n(C(=O)c4ccc(Cl)cc4)c4ccccc34)C21 (configuration not stated)	96	> 200	> 200	
CN1c2ccc([N+](=O)[O-])cc2C(=O)N2CCc3c([nH]c4ccccc34)C21 (configuration not stated)	> 200	> 200	> 200	
CN1c2ccc(N3CCC3)cc2C(=O)N2CCc3c([nH]c4ccccc34)C21 (configuration not stated)	0.2	3.85	> 200	
CN1c2ccccc2C(=O)N2CCc3c(n(C(=O)c4ccc(Cl)cc4)c4ccc(O)cc34)C21 (configuration not stated)	< 0.002	0.05	26.6	
COc1ccc2[nH]c3c(c2c1)CCN1C(=O)c2cc(F)ccc2N(C)C31 (configuration not stated)	< 0.003	0.78	200	
CN1c2cc(Cl)ccc2C(=O)N2CCc3c([nH]c4ccccc34)C21 (configuration not stated)	> 200	> 200	> 200	
Cc1ccc2c(c1)C(=O)N1CCc3c([nH]c4ccccc34)C1N2C (configuration not stated)	0.32	0.61	32.2	
COc1ccc2[nH]c3c(c2c1)CCN1C(=O)c2cc(Cl)ccc2N(C)C31 (configuration not stated)	2	0.004	13	
O=C1c2ccccc2OC2c3[nH]c4ccccc4c3CCN12 (configuration not stated)	3.13	3.03	2.4	
CN1c2ccc(Br)cc2C(=O)N2CCc3c(n(C(=O)c4ccc(Cl)cc4)c4ccccc34)C21 (configuration not stated)	8.72	39.7	> 200	
Cc1cccc2c1C(=O)N1CCc3c([nH]c4ccccc34)C1N2C (configuration not stated)	20.2	13.1	14.3	
CN1c2ccccc2C(=O)N2CCc3c([nH]c4ccc([N+](=O)[O-])cc34)C21 (configuration not stated)	> 200	> 200	> 200	
CN1c2ccc(Br)cc2C(=O)N2CCc3c([nH]c4ccccc34)C21 (configuration not stated)	1.5	14.1	14.5	
CN1c2ccccc2C(=O)N2CCc3c([nH]c4c([N+](=O)[O-])cc([N+](=O)[O-])cc34)C21 (configuration not stated)	0.16	> 200	> 200	
CN1c2ccccc2C(=O)N2CCc3c([nH]c4ccc(F)cc34)C21 (configuration not stated)	27.4	8.56	6.85	
CN1c2ccccc2CN2CCc3c([nH]c4ccccc34)C21 (configuration not stated)	16.2	> 200	> 200	

Compound	GI50 (MDA-MB-435) [µM]	GI50 (HCT-116) [µM]	GI50 (A549) [µM]	inhibition [1]
COc1ccc2c(c1)C(=O)N1CCc3c([nH]c4ccc(OC)cc34)C1N2C (configuration not stated)	9.8	0.033	> 200	
CN1c2ccccc2C(=O)N2CCc3c([nH]c4ccc(OCC5CO5)cc34)C21 (configuration not stated)	0.61	2.98	48.9	
CCc1c2c(nc3ccc(OC(=O)N4CCC(N5CCCCC5)CC4)cc13)-c1cc3c(c(=O)n1C2)COC(=O)[C@]3(O)CC [IRINOTECAN]	12.2	7.1	5	
CN1c2ccccc2C(=O)N2CCc3c([nH]c4ccc(OCc5ccccc5)cc34)C21 (configuration not stated)	41.2	> 200	> 200	
O=C1c2ccccc2OC2c3c(c4ccccc4n3C(=O)c3ccc(Cl)cc3)CCN12 (configuration not stated)	> 200	> 200	> 200	
CCOc1ccc2[nH]c3c(c2c1)CCN1C(=O)c2ccccc2N(C)C31 (configuration not stated)	5.93	19.2	> 200	
C#CCN(CC#C)c1ccc2c(c1)C(=O)N1CCc3c([nH]c4ccccc34)C1N2C (configuration not stated)	2.03	0.21	> 200	
CN1c2ccccc2C(=O)N2CCc3c([nH]c4ccc(OC(=O)C5CC5)cc34)C21 (configuration not stated)	0.08	0.01	1.9	
COc1cccc2c1C(=O)N1CCc3c([nH]c4ccccc34)C1N2C (configuration not stated)	22.3	19.7	128	
CN1c2ccccc2C(=O)N2CCc3c(n(C(=O)c4ccc(Cl)cc4)c4ccc(Br)cc34)C21 (configuration not stated)	38.7	19.7	22.5	
COc1ccc2c(c1)C(=O)N1CCc3c([nH]c4ccc(O)cc34)C1N2C (configuration not stated)	0.66	0.07	1.6	
CC(=O)Nc1ccc2c(c1)C(=O)N1CCc3c([nH]c4ccccc34)C1N2C (configuration not stated)	59.1	70.5	> 200	
COc1ccc2c(c1)C(=O)N1CCc3c(n(C(=O)c4ccc(Cl)cc4)c4ccccc34)C1N2C (configuration not stated)	184	88.7	> 200	
CN1c2ccccc2C(=O)N2CCc3c([nH]c4ccc(Br)cc34)C21 (configuration not stated)	37.6	> 200	> 200	
COc1ccc2c(c1)C(=O)N1CCc3c([nH]c4ccccc34)C1N2C (configuration not stated)	0.29	1.25	0.94	
CN1c2ccccc2C(=O)N2CCc3c(n(C(=O)c4ccc(Cl)cc4)c4ccc(Cl)cc34)C21 (configuration not stated)	72.7	> 200	> 200	
COc1ccc2c(c1)N(C)C1c3[nH]c4ccccc4c3CCN1C2=O (configuration not stated)	> 200	> 200	> 200	
Cc1ccc2c(c1)c1c(n2C(=O)c2ccc(Cl)cc2)C2N(CC1)C(=O)c1ccccc1N2C (configuration not stated)	1.14	11.4	> 200	
O=c1c2cc(F)ccc2nc2n1CCc1c-2[nH]c2ccccc12	15.9	20	47.2	
